ChEMBL document CHEMBL4706740, “Structure-Activity Study of Nitazoxanide Derivatives as Novel STAT3 Pathway Inhibitors” (ACS Med Chem Lett, 2021)
The source made the active and inactive calls. No cut-off for these calls is given here.

Legend:
[1] = tested on: HeLa; experiment: Antiproliferative activity against human HeLa cells assessed as cell growth inhibition measured after 48 hrs by MTT assay; assay type: functional, cell-based
Procedure, shortened: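 Growth was read by MTT assay, and IC50 was taken from the dose–response curve. Values are averages of three independent experiments.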

[2] = tested on: PC-3; experiment: Antiproliferative activity against human PC3 cells assessed as cell growth inhibition measured after 48 hrs by MTT assay; assay type: functional, cell-based; conditions: PC-3, 48 h
[3] = tested on: HeLa; experiment: Cytotoxicity against human HeLa cells assessed as inhibition of cell viability measured after 48 hrs by MTT assay; assay type: functional, cell-based
Procedure, shortened: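 Growth was read by MTT assay and IC50 taken from dose–response curves. Values are averages of three independent experiments.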

[4] = tested on: HeLa; experiment: Induction of apoptosis in human HeLa cells assessed as viable cells at 20 uM incubated for 24 hrs by Annexin V-FITC/PI staining based flow cytometry (reference value: 92.45%); assay type: functional; conditions: read-out: Activity
[5] = Apparent clearance in Sprague-Dawley rat at 5 mg/kg, iv; assay type: ADME, organism-based; conditions: in vivo, read-out: CL(app) (converted)
Procedure, shortened: (§1)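 Rats, n = 3 per group, received a single dose either intragastrically (25 mg/kg) or intravenously (5 mg/kg). Plasma concentration–time curves were used to derive t1/2α, t1/2β, Vd/F, CL/F, AUC0–∞, Tmax and Cmax. Absolute oral bioavailability was calculated from the ig and iv data.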

[6] = Elimination Half life in Sprague-Dawley rat at 5 mg/kg, iv; assay type: ADME, organism-based; conditions: in vivo, read-out: beta t1/2 (converted); procedure, shortened: as §1
[7] = Cytotoxicity against human HEK-Blue IL-6 cells assessed as cell death at 80 uM; assay type: cell-based; conditions: hek-blue il-6, 80 µM
[8] = Apparent oral clearance in Sprague-Dawley rat at 25 mg/kg, IG; assay type: ADME, organism-based; conditions: in vivo, read-out: CL(app) (converted); procedure, shortened: as §1
[9] = Cytotoxicity against human HEK-Blue IL-6 cells assessed as cell death at > 10 uM; assay type: cell-based
[10] = AUC (0 to infinity) in Sprague-Dawley rat at 5 mg/kg, iv; assay type: ADME, organism-based; design: route intravenous, time infinity, dose 5 mg/kg; conditions: in vivo; procedure, shortened: as §1
[11] = tested on: HeLa; experiment: Induction of apoptosis in human HeLa cells assessed as early apoptotic cells at 10 uM incubated for 24 hrs by Annexin V-FITC/PI staining based flow cytometry (reference value: 2.84%); assay type: functional
[12] = Cytotoxicity against human HeLa cells assessed as inhibition of cell viability at 10 uM measured after 48 hrs by MTT assay; assay type: cell-based; conditions: read-out: INH
[13] = Half life in Sprague-Dawley rat at 25 mg/kg, IG; assay type: ADME, organism-based; conditions: in vivo, po; procedure, shortened: as §1
[14] = tested on: HeLa; experiment: Induction of cell cycle arrest in human HeLa cells assessed as accumulation at S phase at 10 uM measured after 24 hrs by flow cytometry analysis (reference value: 34.04%); assay type: functional
[15] = tested on: HeLa; experiment: Induction of cell cycle arrest in human HeLa cells assessed as accumulation at G2/M phase at 10 uM measured after 24 hrs by flow cytometry analysis (reference value: 11.81%); assay type: functional
[16] = molecular target: Signal transducer and activator of transcription 3 (Homo sapiens) (UniProt P40763); experiment: Binding affinity to GST-tagged human STAT3 using 5-carboxyfluorescein labelled peptide incubated for 1 hr by fluorescence polarization assay
Signal transducer and activator of transcription 3 (Homo sapiens), sequence (P40763 whole entry): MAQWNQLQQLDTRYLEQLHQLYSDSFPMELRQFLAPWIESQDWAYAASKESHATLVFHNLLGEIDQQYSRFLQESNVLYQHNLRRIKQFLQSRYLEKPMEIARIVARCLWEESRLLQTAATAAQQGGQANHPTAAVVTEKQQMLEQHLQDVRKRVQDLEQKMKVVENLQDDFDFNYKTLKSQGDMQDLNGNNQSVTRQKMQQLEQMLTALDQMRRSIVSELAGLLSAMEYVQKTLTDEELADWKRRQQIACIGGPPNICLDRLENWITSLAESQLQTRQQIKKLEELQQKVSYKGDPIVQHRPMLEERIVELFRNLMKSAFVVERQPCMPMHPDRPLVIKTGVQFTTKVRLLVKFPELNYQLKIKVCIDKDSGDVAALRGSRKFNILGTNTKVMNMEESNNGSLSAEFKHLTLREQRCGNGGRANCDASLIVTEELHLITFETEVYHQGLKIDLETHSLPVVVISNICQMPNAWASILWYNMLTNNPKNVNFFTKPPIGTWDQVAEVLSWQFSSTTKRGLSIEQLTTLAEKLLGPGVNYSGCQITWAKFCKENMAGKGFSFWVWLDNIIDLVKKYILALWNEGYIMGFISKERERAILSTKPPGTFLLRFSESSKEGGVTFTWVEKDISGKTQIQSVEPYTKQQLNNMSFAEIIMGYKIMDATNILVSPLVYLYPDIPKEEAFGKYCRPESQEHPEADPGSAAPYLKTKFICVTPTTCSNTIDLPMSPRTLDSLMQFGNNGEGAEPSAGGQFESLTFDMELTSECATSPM

[17] = tested on: HeLa; experiment: Induction of apoptosis in human HeLa cells assessed as necrotic cells at 20 uM incubated for 24 hrs by Annexin V-FITC/PI staining based flow cytometry (reference value: 0.02%); assay type: functional
[18] = molecular target: Signal transducer and activator of transcription 3 (Homo sapiens) (UniProt P40763); experiment: Inhibition of STAT3 transcriptional activity in human HeLa cells assessed as downregulation of c-Myc expression upto 80 uM after 24 hrs by western blot analysis; assay type: cell-based; conditions: dose microM <=80, time […]
Procedure, shortened: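 HeLa cells treated 24 h with a concentration series. Total cell lysates probed by Western blot with specific antibodies for the STAT3 target gene products cyclin D1, c-Myc and survivin.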

[19] = tested on: HeLa; experiment: Induction of apoptosis in human HeLa cells assessed as necrotic cells at 10 uM incubated for 24 hrs by Annexin V-FITC/PI staining based flow cytometry (reference value: 0.02%); assay type: functional
[20] = Half life in Sprague-Dawley rat at 5 mg/kg, iv; assay type: ADME, organism-based; conditions: in vivo; procedure, shortened: as §1
[21] = molecular target: Proto-oncogene tyrosine-protein kinase Src (Homo sapiens) (UniProt P12931); experiment: Inhibition of Src phosphorylation at Tyr416 in human Hela cells upto 80 uM after 24 hrs by Western blot analysis; assay type: cell-based; conditions: dose microM <=80, time […]
Proto-oncogene tyrosine-protein kinase Src (Homo sapiens), sequence (P12931 2-536 limits assumed): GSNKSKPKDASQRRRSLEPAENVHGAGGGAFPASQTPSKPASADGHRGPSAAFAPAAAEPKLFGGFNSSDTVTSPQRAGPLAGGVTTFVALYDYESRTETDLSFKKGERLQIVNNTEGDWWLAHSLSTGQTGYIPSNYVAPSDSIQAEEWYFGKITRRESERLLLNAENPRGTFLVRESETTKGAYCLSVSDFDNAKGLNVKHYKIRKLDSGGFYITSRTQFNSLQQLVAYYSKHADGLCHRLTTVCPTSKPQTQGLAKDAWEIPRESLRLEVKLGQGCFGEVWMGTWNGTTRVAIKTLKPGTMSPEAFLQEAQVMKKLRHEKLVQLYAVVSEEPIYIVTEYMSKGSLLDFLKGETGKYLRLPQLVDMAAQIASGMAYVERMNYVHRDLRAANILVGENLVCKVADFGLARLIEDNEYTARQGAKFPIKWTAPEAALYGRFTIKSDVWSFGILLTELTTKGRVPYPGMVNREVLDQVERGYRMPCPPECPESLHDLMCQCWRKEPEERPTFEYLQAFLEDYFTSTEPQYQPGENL

[22] = molecular target: Signal transducer and activator of transcription 3 (Homo sapiens) (UniProt P40763); experiment: Inhibition of IL-6 induced STAT3 transcriptional activity in human HEK-Blue IL-6 cells assessed as secreted embryonic alkaline phosphatase reporter gene expression at 10 uM by microplate reader; assay type: cell-based
Procedure, shortened: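 Single-concentration screen in HEK-Blue IL-6 cells: % inhibition of the SEAP reporter read-out of STAT3 pathway activity, with viability checked by MTT in parallel. Values are averages of three independent experiments.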

[23] = molecular target: Signal transducer and activator of transcription 3 (Homo sapiens) (UniProt P40763); experiment: Inhibition of STAT3 in human Hela cell lysate assessed as inhibition of protein and DNA interaction upto 200 uM incubated 30 mins by electrophoretic mobility shift assay; assay type: subcellular; conditions: dose microM <=200, time 30.0 min
[24] = molecular target: Signal transducer and activator of transcription 3 (Homo sapiens) (UniProt P40763); experiment: Inhibition of STAT3 in human HeLa cells assessed as decrease in phosphorylation of STAT3 at Tyr705 measured after 24 hrs by Western blot analysis; assay type: cell-based; conditions: dose microM <=80, time […]
Procedure, shortened: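 HeLa cells exposed 24 h to a range of compound doses. Total cell lysates immunoblotted with specific antibodies for p-STAT3 (Tyr705), p-STAT3 (Ser727) and total STAT3.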

[25] = tested on: HeLa; experiment: Induction of apoptosis in human HeLa cells assessed as early apoptotic cells at 20 uM incubated for 24 hrs by Annexin V-FITC/PI staining based flow cytometry (reference value: 2.84%); assay type: functional
[26] = tested on: HeLa; experiment: Induction of cell cycle arrest in human HeLa cells assessed as accumulation at G0/G1 phase at 20 uM measured after 24 hrs by flow cytometry analysis (reference value: 54.16%); assay type: functional
[27] = tested on: HeLa; experiment: Induction of apoptosis in human HeLa cells assessed as late apoptotic cells at 40 uM incubated for 24 hrs by Annexin V-FITC/PI staining based flow cytometry (reference value: 4.7%); assay type: functional
[28] = tested on: HeLa; experiment: Induction of cell cycle arrest in human HeLa cells assessed as accumulation at G2/M phase at 20 uM measured after 24 hrs by flow cytometry analysis (reference value: 11.81%); assay type: functional
[29] = tested on: HeLa; experiment: Induction of cell cycle arrest in human HeLa cells assessed as accumulation at S phase at 20 uM measured after 24 hrs by flow cytometry analysis (reference value: 34.04%); assay type: functional
[30] = tested on: HL-60; experiment: Antiproliferative activity against human HL60 cells assessed as cell growth inhibition measured after 48 hrs by MTT assay; assay type: functional, cell-based; conditions: HL-60, 48 h
[31] = tested on: HeLa; experiment: Effect on Jak2 level in human Hela cells upto 80 uM after 24 hrs by Western blot analysis; assay type: functional, cell-based; conditions: dose microM <=80, time […]
[32] = Cytotoxicity against human HEK 293T cells assessed as cell growth inhibition at 50 uM measured after 48 hrs by MTT assay; assay type: cell-based
[33] = molecular target: Tyrosine-protein kinase JAK2 (Homo sapiens) (UniProt O60674); experiment: Inhibition of Jak2 phosphorylation at Tyr1007/1008 in human Hela cells upto 80 uM after 24 hrs by Western blot analysis; assay type: cell-based; conditions: dose microM <=80, time […]
Tyrosine-protein kinase JAK2 (Homo sapiens), sequence (O60674 whole entry): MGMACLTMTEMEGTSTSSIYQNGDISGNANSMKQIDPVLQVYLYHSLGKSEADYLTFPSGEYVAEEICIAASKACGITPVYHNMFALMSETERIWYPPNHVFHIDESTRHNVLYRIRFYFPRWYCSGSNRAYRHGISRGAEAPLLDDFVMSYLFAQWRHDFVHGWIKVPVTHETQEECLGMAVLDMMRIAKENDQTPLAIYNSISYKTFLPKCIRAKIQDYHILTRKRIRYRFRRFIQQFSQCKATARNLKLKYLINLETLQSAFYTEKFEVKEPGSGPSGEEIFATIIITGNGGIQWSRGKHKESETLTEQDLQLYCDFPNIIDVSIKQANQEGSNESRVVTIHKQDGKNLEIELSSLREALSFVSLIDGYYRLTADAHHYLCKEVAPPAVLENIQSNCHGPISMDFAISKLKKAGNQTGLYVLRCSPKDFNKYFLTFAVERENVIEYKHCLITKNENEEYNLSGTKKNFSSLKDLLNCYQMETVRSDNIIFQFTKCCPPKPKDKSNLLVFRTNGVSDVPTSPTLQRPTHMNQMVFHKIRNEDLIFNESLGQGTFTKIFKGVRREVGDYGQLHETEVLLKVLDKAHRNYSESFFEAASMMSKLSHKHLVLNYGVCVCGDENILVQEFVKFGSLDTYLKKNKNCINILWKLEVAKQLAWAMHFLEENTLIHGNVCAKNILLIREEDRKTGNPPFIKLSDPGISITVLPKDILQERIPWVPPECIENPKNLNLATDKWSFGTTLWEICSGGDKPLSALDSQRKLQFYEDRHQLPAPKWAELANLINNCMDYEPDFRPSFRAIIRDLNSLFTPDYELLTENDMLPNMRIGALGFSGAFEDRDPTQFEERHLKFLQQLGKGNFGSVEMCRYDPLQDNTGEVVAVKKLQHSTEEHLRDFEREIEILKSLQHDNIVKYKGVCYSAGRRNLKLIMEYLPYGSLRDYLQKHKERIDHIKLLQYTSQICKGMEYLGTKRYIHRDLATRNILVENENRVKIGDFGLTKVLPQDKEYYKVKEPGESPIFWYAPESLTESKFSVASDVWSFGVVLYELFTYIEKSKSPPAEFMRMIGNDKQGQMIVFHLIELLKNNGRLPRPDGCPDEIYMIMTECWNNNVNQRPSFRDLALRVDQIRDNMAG

## CC(=O)Oc1ccccc1C(=O)Nc1ncc([N+](=O)[O-])s1 [NITAZOXANIDE]
[1]
  IC50: 35 µM
[2]
  IC50: 44.7 µM
[3]
  IC50: 35 µM
[4]
  viability at 20 µM: 84.1%
[5]
  clearance: 0.5 L/h/kg
[6]
  half-life: 18 min
[7]
  Activity: Non-Toxic
[8]
  CL/F: 6.3 L/h/kg
[9]
  Activity: Non-Toxic
[10]
  AUC(0-inf): 11.2 µg·h/mL
[11]
  Activity: 2.34%
[12]
  cytotoxicity at 48 h, 10 µM: 19.4%
[13]
  half-life: 36 min
[14]
  Activity: 28.45%
[15]
  Activity: 9.59%
[16]
  Activity: inactive
[17]
  Activity: 0.04%
[18]
  inhibition: Dose-dependent effect
[19]
  Activity: 0.02%
[20]
  half-life: 3 min
[21]
  inhibition: inactive
[22]
  inhibition: 54.6%
[23]
  inhibition: inactive
[24]
  inhibition: Dose-dependent effect
[25]
  Activity: 4.49%
[26]
  Activity: 69.88%
[27]
  Activity: 15.12%
[28]
  Activity: 8.27%
[29]
  Activity: 21.84%
[30]
  IC50: 20.1 µM
[31]
  Activity: inactive
[32]
  inhibition at 48 h, 50 µM: 24.4%
[33]
  inhibition: inactive
